Measured values as given in article PMC10441415 (bioRxiv, 2023).
Where “and” joins values, the source holds several entries; their conditions need not be identical. Equal values may be shown once.

Key:
[1] = system: Nos2, Ifn-γ, Tnf-α, Cd38, Egr2; design: species or system BALB/c mice; details: mouse, in vivo
Mtb H37Rv [2] = system: Mtb H37Rv; design: species or system Mycobacterium tuberculosis; details: in vivo
[3] = system: naive CD4+ and CD8+ T cells; details: via interactions with CD14+ monocytes in vitro; cited from earlier work
[4] = system: lung inflammation of Mtb-infected mice; design: species or system BALB/c mice; details: mouse, in vivo
[5] = mouse, in vivo, ip
Mtb H37Rv [6] = system: Mtb H37Rv; design: species or system Mycobacterium tuberculosis; details: in vivo; remark: listed apart in the source
[7] = system: lung inflammation of Mtb-infected mice; design: species or system BALB/c mice; details: mouse, in vivo; remark: listed apart in the source
[8] = system: human peripheral blood mononuclear cells; details: cited from earlier work
[9] = Single-dose plasma pharmacokinetics, intraperitoneal; format: in vivo, BALB/c mice; details: single IP dose, sampling up to 24 hours
In short: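 Female BALB/c mice, 9–11 weeks old, each received one intraperitoneal dose (5 or 10 mg/kg) of the test compound, a tin metalloporphyrin HO-1 inhibitor, in sodium phosphate buffer (pH 7.4 – 7.8). Blood was drawn from three mice per time point at 0.25, 0.5, 1, 2, 4, 8 and 24 h. Plasma was assayed by LC-MS/MS. t1/2, tmax, Cmax, AUClast and AUCInf came from noncompartmental analysis.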

[10] = chronic treatment, wild-type mice; cited from earlier work
Mtb = details: C57BL/6 mice, chronic phase of infection; cited from earlier work
Mtb-infected U937 cells = details: cited from earlier work

Row | SMILES | Cd38 expression in lung compared to any other treatment group [1] | Tnf-α expression in lung relative to vehicle [1] | Additive effect on lung CFU when co-administered with SPaO (Mtb H37Rv [2]) | Enhancement of the bactericidal activity of RHZ (Mtb H37Rv [2]) | Mean lung log10 CFU count (±SD) at W2 (Mtb H37Rv [2]) | Mean lung log10 CFU count (±SD) at W4 (Mtb H37Rv [2]) | Mean lung log10 CFU count (±SD) at W6 (Mtb H37Rv [2]) | Reduction of mean lung bacillary burden relative to vehicle control (Mtb H37Rv [2]) | Activation, proliferation, and maturation of naive CD4+ and CD8+ T cells [3] | Gross or histological lung pathology [4] | Tolerability [5] | Lung bacillary burdens relative to the SPaO regimen (Mtb H37Rv [6]) | Microbiological relapse rates (Mtb H37Rv [6]) | Lung/body weight ratio versus SPaO control regimen [7] | Expression of pro-inflammatory cytokines [8] | Last time point with detectable blood concentrations [9] | Reduction of mean lung bacterial burden relative to vehicle control (Mtb H37Rv [2]) | Tubulointerstitial inflammation and fibrosis [10] | Lung bacillary burden (Mtb) | Secretion of proinflammatory cytokines, including TNF-α (Mtb-infected U937 cells)
1 | CCC1=C(C)c2cc3[n-]c(cc4[n-]c(cc5nc(cc1n2)C(C)=C5CC)c(C)c4CCC(=O)O)c(CCC(=O)O)c3C.[Cl-].[Cl-].[Sn+4] [SnMP, stannsoporfin] | significantly higher expression | reduced expression | neither SnPP nor SnMP adjunctive therapy showed an additive effect | did not significantly enhance | 5.73 ± 0.22 log10 CFU | 5.36 ± 0.31 log10 CFU | 5.98 ± 0.06 log10 CFU | 0.67 log10 CFU | induce the activation, proliferation, and maturation | did not significantly alter | well tolerated | did not significantly alter | did not reduce microbiological relapse rates | did not differ statistically | induces the expression of pro-inflammatory cytokines | 8 h |  |  |  | 
2 | C=Cc1c2[n-]c(c1C)/C=c1\[n-]/c(c(C)c1C=C)=C\c1[n-]c(c(CCC(=O)O)c1C)C=c1[n-]/c(c(C)c1CCC(=O)O)=C\2.[Sn+4] [SnPP, tin-protoporphyrin IX] |  |  | neither SnPP nor SnMP adjunctive therapy showed an additive effect | did not significantly enhance | 5.52 ± 0.29 log10 CFU | 5.30 ± 0.30 log10 CFU | 5.30 ± 0.19 log10 CFU | 0.88 log10 CFU |  |  |  |  |  |  |  | 8 h | 1.2 log10 CFU and 1.1 log10 CFU | can induce tubulointerstitial inflammation and fibrosis | reduced the lung bacillary burden alone | reduced the secretion of proinflammatory cytokines
